# Laboratory results published in ChEMBL document CHEMBL1131198, “From micromolar to nanomolar affinity: a systematic approach to identify the binding site of CGRP at the human calcitonin gene-related peptide 1 receptor” (J Med Chem, 1998).
# Biological target: Calcitonin gene-related peptide type 1 receptor (Homo sapiens, UniProt Q16602)
# Assay: CGRP1 receptor affinity on human neuroblastoma cells SK-N-MC, which selectively express the human CGRP1 receptor.
# Outline: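 SK-N-MC membranes (cells grown in DMEM, detached with PBS/0.02% EDTA, homogenized, pellet in Tris buffer pH 7.40 with 1% BSA, 0.1% bacitracin, stored -80 °C) diluted 1:10 in assay buffer (50 mM Tris, 150 mM NaCl, 5 mM MgCl2, 1 mM EDTA, pH 7.40).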
# Chain of Calcitonin gene-related peptide type 1 receptor (Q16602 whole entry): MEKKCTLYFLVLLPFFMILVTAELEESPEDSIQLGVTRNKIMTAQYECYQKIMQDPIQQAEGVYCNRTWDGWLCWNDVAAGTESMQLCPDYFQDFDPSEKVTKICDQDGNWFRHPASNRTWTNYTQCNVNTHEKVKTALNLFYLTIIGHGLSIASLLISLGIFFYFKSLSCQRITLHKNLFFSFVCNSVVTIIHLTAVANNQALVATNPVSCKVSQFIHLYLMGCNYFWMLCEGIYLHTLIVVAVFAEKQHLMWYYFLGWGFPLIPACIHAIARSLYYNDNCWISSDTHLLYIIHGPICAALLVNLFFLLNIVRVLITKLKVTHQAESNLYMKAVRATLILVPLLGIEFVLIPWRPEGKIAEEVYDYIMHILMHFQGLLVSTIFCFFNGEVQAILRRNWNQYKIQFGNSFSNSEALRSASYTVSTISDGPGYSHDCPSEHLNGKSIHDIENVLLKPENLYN
row,Substance,IC50
1,H-YVPTNFGSEAF-OH,No displacement
2,H-YVPTNV-OH,No displacement
3,H-YVPTNVASEAF-OH,No displacement
4,H-YVPTNVFSEAF-OH,No displacement
5,H-YVPTNVG-OH,No displacement
6,H-YVPTNVGFEAF-OH,No displacement
7,H-YVPTNVGS-OH,No displacement
8,H-YVPTNVGSE-OH,No displacement
9,H-YVPTNVGSEA-OH,No displacement
10,H-YVPTNVGSEAA-OH,No displacement
11,H-YVPTNVGSEFF-OH,No displacement
